Converted amounts (≈) assume the structure as drawn. The source made the active and inactive calls. No cut-off for these calls is given here.
How the values were obtained:
Rattus norvegicus [1] = test: Neurotoxicity in Sprague-Dawley rat at 30 mg/kg, po after 0.25 hrs by rotarod test; type: toxicity, organism-based; parameters: dose 30 mg/kg, route oral; conditions: in vivo
Rattus norvegicus [2] = test: Neurotoxicity in Sprague-Dawley rat assessed as time to peak effect at 10 to 30 mg/kg, ip after 0.25 to 4 hrs by rotarod test; type: toxicity, organism-based; parameters: route intraperitoneal; conditions: in vivo
Mus musculus [3] = test: Anticonvulsant activity in CF1 mouse assessed as inhibition of maximal electroshock-induced seizures at 30 mg/kg, ip after 0.5 hrs; type: functional, organism-based; parameters: dose 30 mg/kg
In short: (§1)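 Male albino CF#1 mice (18–25.5 g), compound suspended in 0.5% methylcellulose, given ip 0.5 h or 4 h before test. Eyes treated with 0.5% tetracaine HCl in saline; corneal-type MES at 60 Hz, 50 mA for 0.2 s; protection scored as animals protected/tested.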

Mus musculus [4] = test: Anticonvulsant activity in CF1 mouse assessed as inhibition of maximal electroshock-induced seizures at 30 mg/kg, ip after 4 hrs; type: functional, organism-based; parameters: dose 30 mg/kg; in short: as §1
Mus musculus [5] = test: Anticonvulsant activity in CF1 mouse assessed as inhibition of maximal electroshock-induced seizures at 300 mg/kg, ip after 0.5 hrs; type: functional, organism-based; parameters: dose 300 mg/kg; in short: as §1
[6] = Therapeutic index, ratio of TD50 for CF1 mouse to ED50 for CF1 mouse
In short: (§2)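 Ratio of TD50 to ED50, both from ip dosing at the time of peak effect, with groups of at least 8 per dose and Finney probit analysis. […] Toxicity was read by rotarod in mice and by positional sense, gait and stance in rats.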

Rattus norvegicus [7] = test: Anticonvulsant activity in ip dosed Sprague-Dawley rat assessed as inhibition of maximal electroshock-induced seizures after 0.5 hrs; type: functional
Mus musculus [8] = test: Neurotoxicity in CF1 mouse at 100 mg/kg, ip after 4 hrs by rotarod test; type: toxicity, organism-based; parameters: dose 100 mg/kg, route intraperitoneal; conditions: in vivo
In short: (§3)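 Male albino CF#1 mice (18–25.5 g) dosed ip with compound suspended in 0.5% methylcellulose, 0.5 h or 4 h before testing; neurotoxicity assessed by rotarod, scored as number toxic/number tested.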

Pseudomonas aeruginosa = test: Antibacterial activity against Pseudomonas aeruginosa ATCC 27853 after 24 hrs by broth microdilution method; type: functional; conditions: ATCC 27853, 24 h
In short: (§4)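 Broth microdilution in Mueller Hinton broth; compound stocks in DMSO, diluted into test medium. Plates incubated at 35 °C and read visually after 24 h. MIC taken as lowest concentration preventing visible growth. Ampicillin reference.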

Mus musculus [9] = test: Neurotoxicity in CF1 mouse assessed as time to peak effect at 150 mg/kg, ip after 1 to 2 hrs by rotarod test; type: toxicity, organism-based; parameters: dose 150 mg/kg, route intraperitoneal; conditions: in vivo
Rattus norvegicus [10] = test: Anticonvulsant activity in Sprague-Dawley rat assessed as inhibition of maximal electroshock-induced seizures at 30 mg/kg, po after 2 hrs; type: functional, organism-based; parameters: dose 30 mg/kg
In short: (§5)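 Male albino Sprague-Dawley rats (105–130 g) given a single oral 30 mg/kg dose suspended in 0.5% methylcellulose; MES (60 Hz, 150 mA, 0.2 s, tetracaine-anesthetized eyes) at 0.25, 0.5, 1, 2 and 4 h; 4 rats per time point; scored protected/tested.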

Mus musculus [11] = test: Anticonvulsant activity in ip dosed CF1 mouse assessed as inhibition of ScM-induced seizures after 5 hrs; type: functional
Staphylococcus aureus = test: Antibacterial activity against Staphylococcus aureus ATCC 25923 after 24 hrs by broth microdilution method; type: functional; conditions: ATCC 25923, 24 h; in short: as §4
Rattus norvegicus [12] = test: Neurotoxicity in Sprague-Dawley rat at 30 mg/kg, ip after 0.5 hrs by rotarod test; type: toxicity, organism-based; parameters: dose 30 mg/kg, route intraperitoneal; conditions: in vivo
Mus musculus [13] = test: Neurotoxicity in CF1 mouse assessed as hyperactivity at 300 mg/kg, ip after 0.5 hrs by rotarod test; type: toxicity, organism-based; parameters: dose 300 mg/kg, route intraperitoneal; conditions: in vivo
[14] = Therapeutic index, ratio of TD50 for Sprague-Dawley rat to ED50 for Sprague-Dawley rat; in short: as §2
Rattus norvegicus [15] = test: Neurotoxicity in Sprague-Dawley rat at 30 mg/kg, po after 0.5 hrs by rotarod test; type: toxicity, organism-based; parameters: dose 30 mg/kg, route oral; conditions: in vivo
Rattus norvegicus [16] = test: Anticonvulsant activity in Sprague-Dawley rat assessed as time to peak effect for inhibition of maximal electroshock-induced seizures at 30 mg/kg, ip; type: functional; conditions: route intraperitoneal
Rattus norvegicus [17] = test: Neurotoxicity in Sprague-Dawley rat at 30 mg/kg, ip after 4 hrs by rotarod test; type: toxicity, organism-based; parameters: dose 30 mg/kg, route intraperitoneal; conditions: in vivo
Rattus norvegicus [18] = test: Neurotoxicity in Sprague-Dawley rat assessed as time to peak effect at 50 mg/kg, ip after 2 to 6 hrs by rotarod test; type: toxicity, organism-based; parameters: dose 50 mg/kg, route intraperitoneal; conditions: in vivo
Mus musculus [19] = test: Anticonvulsant activity in CF1 mouse assessed as inhibition of maximal electroshock-induced seizures at 300 mg/kg, ip after 4 hrs; type: functional, organism-based; parameters: dose 300 mg/kg; in short: as §1
Mus musculus [20] = test: Neurotoxicity in CF1 mouse at 30 mg/kg, ip after 4 hrs by rotarod test; type: toxicity, organism-based; parameters: dose 30 mg/kg, route intraperitoneal; conditions: in vivo; in short: as §3
Rattus norvegicus [21] = test: Neurotoxicity in ip dosed Sprague-Dawley rat after 0.5 hrs by rotarod test; type: toxicity, organism-based; conditions: in vivo
Rattus norvegicus [22] = test: Anticonvulsant activity in Sprague-Dawley rat assessed as inhibition of maximal electroshock-induced seizures at 30 mg/kg, po after 0.25 hrs; type: functional, organism-based; parameters: dose 30 mg/kg; in short: as §5
Rattus norvegicus [23] = test: Neurotoxicity in Sprague-Dawley rat at 30 mg/kg, ip after 2 hrs by rotarod test; type: toxicity, organism-based; parameters: dose 30 mg/kg, route intraperitoneal; conditions: in vivo
Mus musculus [24] = test: Anticonvulsant activity in CF1 mouse assessed as time to peak effect for inhibition of maximal electroshock-induced seizures at 35 mg/kg, ip after 2 hrs; type: functional, organism-based; parameters: dose 35 mg/kg
[25] = Neurotoxicity in ip dosed CF1 mouse after 0.25 hrs by rotarod test; type: toxicity, organism-based; conditions: in vivo
In short: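 TD50 was determined at the time of peak effect in male albino animals. Compound was suspended in 0.5% methylcellulose and given ip. Neurotoxicity was read by rotarod in CF#1 mice and by positional sense, gait and stance in Sprague-Dawley rats. Groups of at least 8 received graded doses spanning 0–100% toxicity.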

Rattus norvegicus [26] = test: Neurotoxicity in Sprague-Dawley rat assessed as time to peak effect at 75 mg/kg, ip by rotarod test; type: toxicity, organism-based; parameters: dose 75 mg/kg, route intraperitoneal; conditions: in vivo
Mus musculus [27] = test: Neurotoxicity in CF1 mouse at 100 mg/kg, ip after 0.5 hrs by rotarod test; type: toxicity, organism-based; parameters: dose 100 mg/kg, route intraperitoneal; conditions: in vivo; in short: as §3
Mus musculus [28] = test: Anticonvulsant activity in ip dosed CF1 mouse assessed as inhibition of maximal electroshock-induced seizures after 0.5 hrs; type: functional
Mus musculus [29] = test: Anticonvulsant activity in CF1 mouse assessed as time to peak effect for inhibition of maximal electroshock-induced seizures at 70 mg/kg, ip; type: functional; conditions: route intraperitoneal
Escherichia coli = test: Antibacterial activity against Escherichia coli ATCC 25922 after 24 hrs by broth microdilution method; type: functional; conditions: ATCC 25922, 24 h; in short: as §4
Rattus norvegicus [30] = test: Neurotoxicity in Sprague-Dawley rat at 30 mg/kg, po after 2 hrs by rotarod test; type: toxicity, organism-based; parameters: dose 30 mg/kg, route oral; conditions: in vivo
Mus musculus [31] = test: Anticonvulsant activity in CF1 mouse assessed as inhibition of maximal electroshock-induced seizures at 100 mg/kg, ip after 0.5 hrs; type: functional, organism-based; parameters: dose 100 mg/kg; in short: as §1
Candida parapsilosis = test: Antifungal activity against Candida parapsilosis ATCC 22019 after 48 hrs by broth microdilution method; type: functional; conditions: Lodderomyces parapsilosis, ATCC 22019, 48 h
Pichia kudriavzevii = test: Antifungal activity against Candida krusei ATCC 6258 after 48 hrs by broth microdilution method; type: functional; conditions: ATCC 6258, 48 h
Rattus norvegicus [32] = test: Neurotoxicity in Sprague-Dawley rat at 30 mg/kg, ip after 1 hr by rotarod test; type: toxicity, organism-based; parameters: dose 30 mg/kg, route intraperitoneal; conditions: in vivo
Rattus norvegicus [33] = test: Neurotoxicity in Sprague-Dawley rat at 30 mg/kg, po after 4 hrs by rotarod test; type: toxicity, organism-based; parameters: dose 30 mg/kg, route oral; conditions: in vivo
Mus musculus [34] = test: Anticonvulsant activity in CF1 mouse assessed as time to peak effect for inhibition of maximal electroshock-induced seizures at 70 mg/kg, ip after 4 hrs; type: functional, organism-based; parameters: dose 70 mg/kg

CC(C)CC(=O)OC(Cn1ccnc1)c1ccc2ccccc2c1 (centres undefined)
Activity (Rattus norvegicus [1]): Non-toxic
Activity (Rattus norvegicus [2]): Non-toxic
inhibition (Mus musculus [3]): inactive
inhibition (Mus musculus [4]): inactive
inhibition (Mus musculus [5]): Active
selectivity ratio [6]: 3.22
ED50 (Rattus norvegicus [7]): 20.4 mg/kg
Activity (Mus musculus [8]): Non-toxic
MIC (Pseudomonas aeruginosa): > 1020 µg/mL
Activity (Mus musculus [9]): Not Active
inhibition (Rattus norvegicus [10]): inactive
ED50 (Mus musculus [11]): > 138 mg/kg
MIC (Staphylococcus aureus): 8 µg/mL (≈ 24.8 µM)
Activity (Rattus norvegicus [12]): Non-toxic
Activity (Mus musculus [13]): Toxic
selectivity ratio [14]: 2.76
Activity (Rattus norvegicus [15]): Non-toxic
Time (Rattus norvegicus [16]): 0.5 h
Activity (Rattus norvegicus [17]): Non-toxic
Activity (Rattus norvegicus [18]): Non-toxic
inhibition (Mus musculus [19]): Active
Activity (Mus musculus [20]): Non-toxic
ED50 (Rattus norvegicus [21]): 56.36 mg/kg
inhibition (Rattus norvegicus [22]): inactive
Activity (Rattus norvegicus [23]): Non-toxic
Activity (Mus musculus [24]): inactive
TD50 at 0.25 h [25]: 124 mg/kg
Time (Rattus norvegicus [26]): 0.5 h
Activity (Mus musculus [27]): Non-toxic
ED50 (Mus musculus [28]): 38.5 mg/kg
Time (Mus musculus [29]): 0.5 h
MIC (Escherichia coli): > 1020 µg/mL
Activity (Rattus norvegicus [30]): Non-toxic
inhibition (Mus musculus [31]): Active
MIC (Candida parapsilosis): 64 µg/mL (≈ 199 µM)
MIC (Pichia kudriavzevii): 128 µg/mL (≈ 397 µM)
Activity (Rattus norvegicus [32]): Non-toxic
Activity (Rattus norvegicus [33]): Non-toxic
Activity (Mus musculus [34]): inactive

From ChEMBL document CHEMBL1156239, “Synthesis, anticonvulsant and antimicrobial activities of some new 2-acetylnaphthalene derivatives” (Bioorg Med Chem, 2010)
